ChEMBL document CHEMBL4610003 (Bioorg Med Chem, 2020)
pIC50: −log10 of the molar value. Values after ≈ are worked out from the molar mass of the structure shown.

Assays:
[1] = Intrinsic clearance in mouse liver microsomes assessed per mg protein; assay type: ADME, Microsome; conditions: read-out: CLH
Method in brief: (§1)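 Clearance of compound by human or mouse liver microsomes, expressed as µL/min/mg protein.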

[2] = biological target: Voltage-gated inwardly rectifying potassium channel KCNH2 (Homo sapiens, UniProt Q12809); test: Inhibition of human ERG
[3] = Oral bioavailability in CD-1 mouse at 10 mg/kg administered via gavage as single dose; assay type: ADME, organism-based; conditions: in vivo
[4] = test system: Mycobacterium tuberculosis; test: Antimycobacterial activity against Mycobacterium tuberculosis H37Rv assessed as bacterial growth inhibition under replicating, aerobic condition by microplate Alamar blue assay; assay type: functional
Method in brief: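 Read-out is MIC90, the lowest concentration giving 90% growth inhibition of M.tb H37Rv, in µg/mL. Bacteria were grown under aerobic, replicating conditions (MABA).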

[5] = AUC (0 to infinity) in CD-1 mouse at 10 mg/kg, po via gavage administered as single dose; assay type: ADME, organism-based; set-up: dose 10 mg/kg, route oral, time infinity; conditions: in vivo
Method in brief: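 Male CD-1 mice given a single 10 mg/kg dose by oral gavage. Exposure is reported as area under the curve from 0 to infinity in µg*h/mL.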

[6] = Clearance in CD-1 mouse at 2 to 3 mg/kg, iv administered as single bolus dose; assay type: ADME, organism-based; conditions: in vivo
Method in brief: (§2)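 Male CD-1 mice received a single intravenous bolus at 2–3 mg/kg. Reported values are IV clearance and the apparent volume of distribution during the terminal phase, in L/kg.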

[7] = Apparent volume of distribution during terminal phase in CD-1 mouse at 2 to 3 mg/kg, iv administered as single bolus dose; assay type: ADME, organism-based; conditions: in vivo; method in brief: as §2
[8] = test system: Mycobacterium tuberculosis; test: Antimycobacterial activity against Mycobacterium tuberculosis H37Rv assessed as bacterial growth inhibition incubated for 10 days under anerobic condition followed by incubation under ambient gaseous condition for […] by low oxygen recovery assay; assay type: functional
Method in brief: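 Read-out is MIC90, the lowest concentration giving 90% growth inhibition of M.tb H37Rv, in µg/mL. Bacteria were held under non-replicating, low-oxygen conditions (LORA).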

[9] = Intrinsic clearance in human liver microsomes assessed per mg protein; assay type: ADME, Microsome; conditions: read-out: CLH; method in brief: as §1
Vero = test: Cytotoxicity against African green monkey Vero cells assessed as reduction in cell viability incubated for 72 hrs by […] assay; assay type: cell-based; conditions: Chlorocebus sabaeus

Voltage-gated inwardly rectifying potassium channel KCNH2, sequence (Q12809 whole entry): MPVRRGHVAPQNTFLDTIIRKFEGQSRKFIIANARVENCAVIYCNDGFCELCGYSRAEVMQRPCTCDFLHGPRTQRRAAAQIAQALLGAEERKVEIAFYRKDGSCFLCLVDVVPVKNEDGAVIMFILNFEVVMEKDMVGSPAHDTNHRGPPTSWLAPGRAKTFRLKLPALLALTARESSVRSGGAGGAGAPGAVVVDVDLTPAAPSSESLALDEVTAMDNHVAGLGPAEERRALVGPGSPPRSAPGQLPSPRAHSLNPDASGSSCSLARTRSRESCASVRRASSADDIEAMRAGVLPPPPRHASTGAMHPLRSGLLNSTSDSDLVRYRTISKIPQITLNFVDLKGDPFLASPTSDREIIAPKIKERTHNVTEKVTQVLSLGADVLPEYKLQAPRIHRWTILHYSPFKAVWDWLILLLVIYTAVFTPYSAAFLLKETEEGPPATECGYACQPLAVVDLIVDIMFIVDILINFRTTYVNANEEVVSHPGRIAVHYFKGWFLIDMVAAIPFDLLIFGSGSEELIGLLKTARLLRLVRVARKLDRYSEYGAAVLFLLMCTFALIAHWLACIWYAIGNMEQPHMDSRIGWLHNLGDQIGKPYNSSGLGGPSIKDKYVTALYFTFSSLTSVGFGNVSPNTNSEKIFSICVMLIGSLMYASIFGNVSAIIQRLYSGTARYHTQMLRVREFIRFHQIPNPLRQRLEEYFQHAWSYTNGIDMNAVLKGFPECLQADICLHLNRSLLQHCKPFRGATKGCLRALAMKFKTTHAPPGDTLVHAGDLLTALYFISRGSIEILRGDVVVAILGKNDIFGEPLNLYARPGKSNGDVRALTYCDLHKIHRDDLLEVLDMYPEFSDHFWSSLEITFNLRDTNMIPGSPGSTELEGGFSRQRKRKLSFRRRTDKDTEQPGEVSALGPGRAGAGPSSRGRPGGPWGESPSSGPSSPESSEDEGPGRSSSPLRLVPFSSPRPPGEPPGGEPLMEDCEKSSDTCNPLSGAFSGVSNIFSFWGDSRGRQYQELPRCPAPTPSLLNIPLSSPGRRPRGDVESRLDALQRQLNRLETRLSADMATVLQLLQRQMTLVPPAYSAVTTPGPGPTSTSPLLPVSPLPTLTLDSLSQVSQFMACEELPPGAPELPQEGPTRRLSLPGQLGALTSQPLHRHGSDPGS

Row | Compound | microsomal CLint [1] [µL/min/mg] | pIC50 [2] | bioavailability [3] [%] | MIC90 [4] [µg/mL] | AUC(0-inf) [5] [ng·h/mL] | clearance [6] [mL/min/kg] | Vz/F [7] [L/kg] | MIC90 [8] [µg/mL] | microsomal CLint [9] [µL/min/mg] | IC50 (Vero) [µg/mL]
1 | COc1cc([C@](O)(CCN(C)C)[C@@H](c2cc3cc(Br)ccc3nc2OC)c2ccnc(OC)c2OC)cc(OC2CCC2)n1 (racemic) | 4.6 | < 5.00 | 56 | < 0.004 | 8400 | 11 | 33 | 0.01 (≈ 0.015 µM) | 2.5 | > 10
2 | COc1cc([C@](O)(CCN(C)C)[C@@H](c2cc3cc(C#N)ccc3nc2OC)c2ccnc(OC)c2OC)cc(OC(F)F)n1 (racemic) | 11 | 5.15 | 43 | < 0.02 | 3000 | 24 | 40 | 0.04 (≈ 0.0656 µM) | 2.5 | > 10
3 | COc1cc([C@](O)(CCN(C)C)[C@@H](c2cc3cc(Br)ccc3nc2OC)c2cccc(OC)c2F)cc(OC(C)C)n1 (racemic) | 6 | < 4.52 | 43 | < 0.02 | 9000 | 8.9 | 34 | 0.03 (≈ 0.0467 µM) | 3.4 | > 10
4 | COc1cc([C@](O)(CCN(C)C)[C@H](c2cccc(C)c2)c2cc3cc(Br)ccc3nc2OC)cc(OC(C)C)n1 (racemic) | – | < 5.00 | – | 0.01 (≈ 0.0164 µM) | – | – | – | 0.01 (≈ 0.0164 µM) | – | –
5 | CCOc1cc([C@](O)(CCN(C)C)[C@@H](c2cc3cc(Br)ccc3nc2OC)c2ccnc(OC)c2OC)cc(OC(C)C)n1 (racemic) | 1.6 | – | 58 | < 0.02 | 32000 | 3.1 | 9.1 | < 0.02 | 1.8 | > 10
6 | CCSc1cc([C@](O)(CCN(C)C)[C@@H](c2cc3cc(C#N)ccc3nc2OC)c2ccnc(OC)c2OC)cc(SCC)n1 (racemic) | – | 5.82 | – | 0.06 (≈ 0.0947 µM) | – | – | – | 0.03 (≈ 0.0473 µM) | – | –
7 | COc1cc([C@](O)(CCN(C)C)[C@@H](c2cc3cc(Br)ccc3nc2OC)c2ccnc(OC)c2OC)cc(OC(F)F)n1 (racemic) | 4.9 | < 5.00 | 50 | < 0.004 | 9800 | 8.7 | 27 | < 0.004 | 2.1 | > 10
8 | CCOc1cc([C@](O)(CCN(C)C)[C@H](c2cccc(C)c2)c2cc3cc(Br)ccc3nc2OC)cc(OC)n1 (racemic) | 7.8 | < 5.00 | 65 | < 0.02 | 9400 | 12 | 45 | < 0.02 | 4.4 | > 10
9 | COc1cc([C@](O)(CCN(C)C)[C@@H](c2cc3cc(C#N)ccc3nc2OC)c2cccc(C)c2F)cc(OC(F)F)n1 (racemic) | 5.9 | < 4.52 | 66 | 0.01 (≈ 0.0172 µM) | 8600 | 13 | 38 | 0.03 (≈ 0.0517 µM) | 0.6 | > 10
10 | COc1cc([C@](O)(CCN(C)C)[C@@H](c2cc3cc(Br)ccc3nc2OC)c2cccc(OC)c2F)cc(OC(F)F)n1 (racemic) | 6.4 | < 4.52 | 83 | 0.04 (≈ 0.0615 µM) | 14400 | 9.7 | 18 | < 0.02 | 0.1 | > 10
11 | COc1cc([C@](O)(CCN(C)C)[C@@H](c2cc3cc(Br)ccc3nc2OC)c2ccnc(OC)c2OC)cc(OC(C)C)n1 (racemic) | 6.7 | 4.77 | 22 | < 0.01 | 5600 | 6.8 | 19 | < 0.01 | 6.4 | > 10
12 | COc1cc([C@](O)(CCN(C)C)[C@@H](c2cc3cc(C#N)ccc3nc2OC)c2cccc(OC)c2F)cc(SC)n1 (racemic) | 36 | < 5.00 | 28 | 0.02 (≈ 0.0347 µM) | 1100 | 42 | 54 | 0.04 (≈ 0.0694 µM) | 16 | > 10
13 | COc1cc([C@](O)(CCN(C)C)[C@@H](c2cc3cc(Br)ccc3nc2OC)c2ccnc(OC)c2OC)cc(N(C)C)n1 (racemic) | – | – | – | 0.45 (≈ 0.702 µM) | – | – | – | 0.02 (≈ 0.0312 µM) | – | –
14 | CCOc1cc([C@](O)(CCN(C)C)[C@@H](c2cc3cc(Br)ccc3nc2OC)c2cccc(OC)c2F)cc(OC)n1 (racemic) | 14 | < 4.52 | 46 | < 0.01 | 4000 | 19 | 51 | < 0.01 | 4.1 | > 10
15 | CCSc1cc([C@](O)(CCN(C)C)[C@@H](c2cc3cc(Br)ccc3nc2OC)c2ccnc(OC)c2OC)cc(N(C)C)n1 (racemic) | – | < 5.00 | – | 0.04 (≈ 0.0596 µM) | – | – | – | 0.57 (≈ 0.85 µM) | – | –
16 | COc1cc([C@](O)(CCN(C)C)[C@@H](c2cc3cc(Br)ccc3nc2OC)c2cccc(OC)c2F)cc(SC)n1 (racemic) | 20 | < 4.52 | 31 | < 0.02 | 4600 | 13 | 32 | < 0.02 | 4.8 | > 10
17 | CCCOc1cc([C@](O)(CCN(C)C)[C@H](c2cccc(C)c2)c2cc3cc(Br)ccc3nc2OC)cc(OC)n1 (racemic) | – | < 5.00 | – | 0.01 (≈ 0.0164 µM) | – | – | – | 0.02 (≈ 0.0329 µM) | – | –
18 | CCCOc1cc([C@](O)(CCN(C)C)[C@@H](c2cc3cc(Br)ccc3nc2OC)c2ccnc(OC)c2OC)cc(OC)n1 (racemic) | 6.5 | – | 50 | 0.01 (≈ 0.0153 µM) | 10900 | 6.9 | 44 | 0.06 (≈ 0.0915 µM) | 8.2 | > 10
19 | COc1cccc([C@H](c2cc3cc(Br)ccc3nc2OC)[C@@](O)(CCN(C)C)c2cc(SC)nc(SC)c2)c1F (racemic) | 17 | < 5.00 | 66 | < 0.02 | 8400 | 13 | 15 | < 0.02 | 3.4 | 9.6 (≈ 14.8 µM)
20 | COc1cc([C@](O)(CCN(C)C)[C@@H](c2cc3cc(C#N)ccc3nc2OC)c2cccc(OC)c2F)cc(OC(F)F)n1 (racemic) | – | – | – | < 0.02 | – | – | – | < 0.02 | – | –
21 | COc1cc([C@](O)(CCN(C)C)[C@@H](c2cc3cc(C#N)ccc3nc2OC)c2ccnc(OC)c2OC)cc(N(C)C)n1 (racemic) | 16 | 5.47 | 50 | 0.06 (≈ 0.102 µM) | 3300 | 26 | 14 | 0.06 (≈ 0.102 µM) | 8.4 | > 10
22 | COc1cc([C@](O)(CCN(C)C)[C@@H](c2cc3cc(Br)ccc3nc2OC)c2cccc(OC)c2F)cc(S(C)(=O)=O)n1 (racemic) | – | 5.74 | – | 0.46 (≈ 0.694 µM) | – | – | – | 0.73 (≈ 1.1 µM) | – | –
23 | CCOc1cc([C@](O)(CCN(C)C)[C@@H](c2cc3cc(Br)ccc3nc2OC)c2ccnc(OC)c2OC)cc(OC)n1 (racemic) | 7.6 | 5.48 | 70 | < 0.02 | 12700 | 9.5 | 28 | < 0.02 | 3.8 | > 10
24 | CCSc1cc([C@](O)(CCN(C)C)[C@@H](c2cc3cc(Br)ccc3nc2OC)c2ccnc(OC)c2OC)cc(SCC)n1 (racemic) | – | 5.04 | – | 0.04 (≈ 0.0582 µM) | – | – | – | 0.21 (≈ 0.305 µM) | – | –
25 | CCSc1cc([C@](O)(CCN(C)C)[C@@H](c2cc3cc(C#N)ccc3nc2OC)c2cccc3c2OCO3)cc(SCC)n1 (racemic) | – | < 5.00 | – | < 0.02 | – | – | – | 0.05 (≈ 0.0811 µM) | – | –
26 | CCS(=O)(=O)c1cc([C@](O)(CCN(C)C)[C@@H](c2cc3cc(C#N)ccc3nc2OC)c2ccnc(OC)c2OC)cc(S(=O)(=O)CC)n1 (racemic) | – | – | – | 4.4 (≈ 6.31 µM) | – | – | – | 5 (≈ 7.17 µM) | – | –
27 | CCOc1cc([C@](O)(CCN(C)C)[C@@H](c2cc3cc(Br)ccc3nc2OC)c2c(OC)cncc2OC)cc(OC(C)C)n1 (racemic) | 2.3 | < 5.00 | 58 | < 0.02 | 33000 | 2.7 | 20 | < 0.02 | 1.1 | > 10
